Measured values gathered from unrelated publications.
Protocols differ between the studies behind these lines.
RET: Proto-oncogene tyrosine-protein kinase receptor Ret (RET, Homo sapiens, UniProt P07949)
RET V804L: Proto-oncogene tyrosine-protein kinase receptor Ret (RET, Homo sapiens, UniProt P07949, V804L)
RET M918T: Proto-oncogene tyrosine-protein kinase receptor Ret (RET, Homo sapiens, UniProt P07949, M918T)

Cn1cc(-c2cccc(N3CCc4c(sc5c4CC(C)(C)C5)C3=O)c2CO)cc(Nc2ccncn2)c1=O  inhibition (RET; enzyme activity, inhibitor; 1 µM): 14%
C#Cc1n[nH]c2c(-c3cn([C@@H](C)c4ccccc4)c(=O)[nH]c3=O)cc(F)cc12  inhibition (RET; enzyme activity, inhibitor; 0.1 µM): 3.2%
Cc1nn(C)cc1-c1nc2c(N3CCN(Cc4ccc(Cl)cc4)CC3)c(Cl)cnc2[nH]1  remaining binding (RET V804L; binding, competition with immobilised ligand; 1 µM): 2.1%
C#Cc1n[nH]c2c(-c3cn([C@@H](C)c4ccccn4)c(=O)[nH]c3=O)cc(F)cc12  inhibition (Proto-oncogene tyrosine-protein kinase receptor Ret (RET, Homo sapiens, UniProt P07949, V804M); enzyme activity, inhibitor; 0.1 µM): -0.3%
O=C(Cn1cc(C=C2C(=O)NC(=O)NC2=O)c2ccccc21)Nc1ccccc1  remaining activity (RET; enzyme activity, inhibitor, radiometric; 0.1 µM): 131%
COc1ncccc1-c1cnn2ccc(N3CCN(C(=O)OC(C)C)CC3)nc12  remaining binding (RET; binding, competition with immobilised ligand; 1 µM): 100%
O=C(NCc1ncc(C(F)(F)F)cc1Cl)c1ccc2c(c1)C1(CCS(=O)(=O)CC1)[C@H](C1CC1)N2S(=O)(=O)c1ccc(F)cc1  remaining binding (RET M918T; cell-free assay, competition with immobilised ligand; 1 µM): 96%
O=C1NC(=O)N(c2ccccc2)C(=O)C1=CNc1ccc2[nH]c(=O)[nH]c2c1  remaining activity (RET; enzyme activity, inhibitor, radiometric; 0.1 µM): 107%
N#CC1(c2ccccn2)CCN(Cc2cc(C(=O)O)c(=O)n3ccccc23)CC1  remaining binding (RET V804L; cell-free assay, competition with immobilised ligand; 1 µM): 100%
Nc1ncc(-c2nc(N3CCOCC3)nc(N3CCOCC3)n2)c(C(F)F)n1  remaining binding (RET V804L; binding, competition with immobilised ligand; 10 µM): 88%
Cn1cncc1[C@@](O)(COc1ccc(C#N)cc1-c1ccc(OC(F)(F)F)cc1)c1ccc(C#N)cc1  remaining binding (RET M918T; cell-free assay, competition with immobilised ligand; 1 µM): 98%
CC(C)(C)c1cc(C=C(C#N)C#N)cc(Br)c1O  remaining activity (RET; enzyme activity, inhibitor; 0.5 µM): 98.2%
